Activity calls are given as the source filed them. No cut-off for these calls is given here.
Columns and labels:
3T3-L1 [1] = experiment: Induction of adipogenesis in mouse 3T3L1 cells assessed as decrease of leptin level at 10 uM after 24 hrs (reference value: 3089.21 +/- 33.37 pg/ml); format: functional
3T3-L1 [2] = experiment: Cytotoxicity against mouse 3T3L1 cells assessed as glucose consumption at 10 uM by MTT assay; format: cell-based; conditions: 3t3-l1, 10 µM
3T3-L1 [3] = experiment: Induction of adipogenesis in mouse 3T3L1 cells assessed as increase of adiponectin expression at 10 uM after 8 to 12 days relative to control; format: functional
3T3-L1 [4] = experiment: Induction of adipogenesis in mouse 3T3L1 cells assessed as increase of adiponectin level at 10 uM after 8 to 12 days (reference value: 843.78 +/- 20.61 ng/ml); format: functional
HepG2 [5] = experiment: Cytotoxicity against human HepG2 cells assessed as glucose consumption at 10 uM by MTT assay in presence of insulin; format: cell-based; conditions: hepg2, 10 µM
In short: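 HepG2 cells; glucose consumption measured with insulin co-present at 0.1 µM. Full procedure given in supplementary data (S3).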

HepG2 [6] = experiment: Cytotoxicity against human HepG2 cells assessed as glucose consumption at 10 uM by MTT assay; format: cell-based; conditions: hepg2, 10 µM
Rattus norvegicus [7] = experiment: Hepatoprotective activity against high fat/high calorie diet-induced non-alcoholic fatty liver disease in Wistar rat assessed as decreased body weight at 50 mg/kg, po qd for 4 weeks (reference value: 431 +/- 19.4 g); format: functional
Rattus norvegicus [8] = experiment: Hepatoprotective activity against high fat/high calorie diet induced NAFLD in Wistar rat assessed as restoration of liver cells at 50 mg/kg, po qd for 4 weeks by oil red O and H & E staining; format: functional, organism-based; parameters: dose 50 mg/kg
In short: (§1)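 Male Wistar rats on a high-fat/high-calorie diet were given compound orally at 50 mg/kg once daily for 4 weeks, suspended in Tween 80 and 5% saline. Liver sections were then stained with Oil Red O and H&E and compared against normal-diet and untreated diet-model rats.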

Rattus norvegicus [9] = experiment: Hepatoprotective activity against high fat/high calorie diet-induced non-alcoholic fatty liver disease in Wistar rat assessed as decreased triglyceride levels at 50 mg/kg, po qd for 4 weeks by radioimmunoassay (reference value: 2.38 +/- 1.20 mM); format: functional
Rattus norvegicus [10] = experiment: Hepatoprotective activity against high fat/high calorie diet-induced non-alcoholic fatty liver disease in Wistar rat assessed as decreased ALT levels at 50 mg/kg, po qd for 4 weeks (reference value: 47.52 +/- 4.98 u/l); format: functional
Rattus norvegicus [11] = experiment: Hepatoprotective activity against high fat/high calorie diet-induced non-alcoholic fatty liver disease in Wistar rat assessed as reduction of fat accumulation in liver cells at 50 mg/kg, po qd for 4 weeks by oil red O and H & E staining; format: functional, organism-based; parameters: dose 50 mg/kg; in short: as §1
Rattus norvegicus [12] = experiment: Hepatoprotective activity against high fat/high calorie diet-induced non-alcoholic fatty liver disease in Wistar rat assessed as decreased HDL cholesterol levels at 50 mg/kg, po qd for 4 weeks by radioimmunoassay (reference value: 1.20 +/- 0.43 mM); format: functional
Rattus norvegicus [13] = experiment: Hepatoprotective activity against high fat/high calorie diet-induced non-alcoholic fatty liver disease in Wistar rat assessed as decreased liver weight at 50 mg/kg, po qd for 4 weeks (reference value: 21.4 +/- 3.1 g); format: functional
Rattus norvegicus [14] = experiment: Toxicity in high fat/high calorie diet-induced non-alcoholic fatty liver disease Wistar rat model assessed as abnormal behavioral at 50 mg/kg, po qd for 4 weeks; format: organism-based; parameters: dose 50 mg/kg, route oral; conditions: in vivo, 672 h
Rattus norvegicus [15] = experiment: Hepatoprotective activity against high fat/high calorie diet-induced non-alcoholic fatty liver disease in Wistar rat assessed as decreased LDL cholesterol levels at 50 mg/kg, po qd for 4 weeks by radioimmunoassay (reference value: 0.97 +/- 0.31 mM); format: functional
Rattus norvegicus [16] = experiment: Toxicity in high fat/high calorie diet-induced non-alcoholic fatty liver disease Wistar rat model assessed as physiological signs of toxicity at 50 mg/kg, po qd for 4 weeks; format: organism-based; parameters: dose 50 mg/kg, route oral; conditions: in vivo, 672 h
Rattus norvegicus [17] = experiment: Hepatoprotective activity against high fat/high calorie diet-induced non-alcoholic fatty liver disease in Wistar rat assessed as insulin at 50 mg/kg, po qd for 4 weeks (reference value: 36.32 +/- 2.97 uU/ml); format: functional
Rattus norvegicus [18] = experiment: Hepatoprotective activity against high fat/high calorie diet-induced non-alcoholic fatty liver disease in Wistar rat assessed as decreased visceral fat assessed per 100 gram of body weight at 50 mg/kg, po qd for 4 weeks (reference value: 4.95 +/- 0.95 g/100g BW); format: functional
Rattus norvegicus [19] = experiment: Hepatoprotective activity against high fat/high calorie diet-induced non-alcoholic fatty liver disease in Wistar rat assessed as decrease in liver/body weight ratio at 50 mg/kg, po qd for 4 weeks (reference value: 4.95 %); format: functional; parameters: scale not given: the % may be the effect or the level left
Rattus norvegicus [20] = experiment: Hepatoprotective activity against high fat/high calorie diet-induced non-alcoholic fatty liver disease in Wistar rat assessed as serum leptin levels at 50 mg/kg, po qd for 4 weeks (reference value: 7.59 +/- 2.36 ng/ml); format: functional
Rattus norvegicus [21] = experiment: Hepatoprotective activity against high fat/high calorie diet-induced non-alcoholic fatty liver disease in Wistar rat assessed as HOMA-IR levels at 50 mg/kg, po qd for 4 weeks (reference value: 15.31 +/- 0.22); format: functional
Rattus norvegicus [22] = experiment: Hepatoprotective activity against high fat/high calorie diet-induced non-alcoholic fatty liver disease in Wistar rat assessed as decreased FBS at 50 mg/kg, po qd for 4 weeks by radioimmunoassay (reference value: 9.23 +/- […] mM); format: functional
Rattus norvegicus [23] = experiment: Hepatoprotective activity against high fat/high calorie diet-induced non-alcoholic fatty liver disease in Wistar rat assessed as serum adiponectin levels at 50 mg/kg, po qd for 4 weeks (reference value: 10.49 +/- 2.59 ng/ml); format: functional

O=C(COc1ccc(C=C2C(=O)NC(=O)NC2=O)cc1)Nc1ccccc1
Activity (3T3-L1 [1]): 1856.32 pg/mL
Activity (3T3-L1 [2]): Non-toxic
Activity (3T3-L1 [3]): 135.18%
Activity (3T3-L1 [4]): 1111.73 ng/mL

CN(CCOc1ccc(CC2SC(=O)NC2=O)cc1)c1ccccn1 (stereo not drawn) [ROSIGLITAZONE]
Activity (HepG2 [5]): 29.41%
Activity (3T3-L1 [1]): 1773.67 pg/mL
Activity (3T3-L1 [3]): 157.31%
Activity (HepG2 [6]): 15.58%
Activity (3T3-L1 [4]): 1324.73 ng/mL

Cc1ccc(NC(=O)COc2ccc(C=C3C(=O)NC(=S)NC3=O)cc2)nc1
Activity (3T3-L1 [1]): 1514.81 pg/mL
Activity (3T3-L1 [2]): Non-toxic
Activity (3T3-L1 [3]): 146.94%
Activity (3T3-L1 [4]): 1239.44 ng/mL

O=C(COc1ccc(C=C2C(=O)NC(=O)NC2=O)cc1)Nc1ccc(F)c(F)c1
Activity (3T3-L1 [1]): 1571.98 pg/mL
Activity (3T3-L1 [2]): Non-toxic
Activity (3T3-L1 [3]): 143.8%
Activity (3T3-L1 [4]): 1322.02 ng/mL

O=C(COc1ccc(C=C2C(=O)NC(=O)NC2=O)cc1)Nc1ccccn1
Activity (Rattus norvegicus [7]): 360.5 g
Activity (Rattus norvegicus [8]): Active
Activity (3T3-L1 [1]): 1271.98 pg/mL
Activity (Rattus norvegicus [9]): 1.02 mM
Activity (3T3-L1 [2]): Non-toxic
Activity (Rattus norvegicus [10]): 33.06 U/L
Activity (Rattus norvegicus [11]): Active
Activity (3T3-L1 [3]): 180.32%
Activity (Rattus norvegicus [12]): 1.11 mM
Activity (Rattus norvegicus [13]): 16 g
Activity (Rattus norvegicus [14]): Non-toxic
Activity (Rattus norvegicus [15]): 0.18 mM
Activity (Rattus norvegicus [16]): Non-toxic
Activity (Rattus norvegicus [17]): 33.43 uU/ml
Activity (Rattus norvegicus [18]): 3.98 g
Activity (Rattus norvegicus [19]): 4.34%
Activity (Rattus norvegicus [20]): 6 ng/mL
Activity (Rattus norvegicus [21]): 7.03
Activity (Rattus norvegicus [22]): 4.73 mM
Activity (Rattus norvegicus [23]): 12.53 µg/mL
Activity (3T3-L1 [4]): 1639.61 ng/mL

Reference: ChEMBL document CHEMBL1938366, “Synthesis and biological activity of novel barbituric and thiobarbituric acid derivatives against non-alcoholic fatty liver disease” (Eur J Med Chem, 2011)
